From ChEMBL document CHEMBL1154448, “Thiazolyl/oxazolyl formazanyl indoles as potent anti-inflammatory agents” (Eur J Med Chem, 2008)

Tests used:
Rattus norvegicus [1] = assay: Antiinflammatory activity in Albino rat assessed as inhibition of carrageenan-induced paw edema at 50 mg/kg, po administered 1 hr before carrageenan challenge by micro-pipette method relative to control; format: functional; design: scale not given: the % may be the effect or the level left
Outline: (§1)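 Rats of either sex, 75-125 g, in groups of 6 (one control group). Compounds were suspended in gum acacia and given orally 1 h before carrageenin. Foot volume was measured by micro-pipette before and at 1 and 3 h after carrageenin. % activity was calculated from the mean oedema volumes of treated (Vt) and control (Vc) groups.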

Mus musculus [2] = assay: Analgesic activity in mouse assessed as protection against phenylquinone-induced writhes at 50 mg/kg, po administered 1 hr before phenylquinone challenge relative to control; format: functional
Outline: (§2)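 Mice in groups of 5 were dosed orally and, 1 h later, injected i.p. with 0.25 mL of 0.02% phenylquinone in 5% ethanol. Writhes per mouse were counted for 5 min, between 5 and 10 min after the irritant. % protection = (1 − mean writhes in test group / mean writhes in control group) × 100.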

[3] = Acute toxicity in ip dosed albino mouse assessed as mortality after 24 hrs; format: organism-based; conditions: in vivo, read-out: ALD50
Outline: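 Albino mice of either sex (20-28 g), separate groups given graded intraperitoneal doses; percent mortality recorded 24 h after dosing; approximate 50% lethal dose (ALD50) calculated by the method of Smith.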

Mus musculus [4] = assay: Analgesic activity in mouse assessed as protection against phenylquinone-induced writhes at 25 mg/kg, po administered 1 hr before phenylquinone challenge relative to control; format: functional; outline: as §2
Mus musculus [5] = assay: Analgesic activity in mouse assessed as protection against phenylquinone-induced writhes at 100 mg/kg, po administered 1 hr before phenylquinone challenge relative to control; format: functional; outline: as §2
Rattus norvegicus [6] = assay: Antiinflammatory activity in Albino rat assessed as inhibition of carrageenan-induced paw edema at 100 mg/kg, po administered 1 hr before carrageenan challenge by micro-pipette method relative to control; format: functional; design: scale not given: the % may be the effect or the level left; outline: as §1
[7] = Toxicity in ip dosed Albino rat assessed as ulcerogenic activity after 8 hrs; format: organism-based; conditions: in vivo, read-out: UD50
Outline: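 Adult albino rats of either sex, in groups of 10, non-pregnant, fasted 24 h with water allowed. Drugs were given i.p. and animals killed 8 h later. Stomach, duodenum and jejunum were examined with a hand lens for epithelial shedding, red spots or bleeding, and erosion or ulceration. Any one sign was scored as ulcerogenic. Result reported as UD50.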

Rattus norvegicus [8] = assay: Antiinflammatory activity in Albino rat assessed as inhibition of carrageenan-induced paw edema at 25 mg/kg, po administered 1 hr before carrageenan challenge by micro-pipette method relative to control; format: functional; design: scale not given: the % may be the effect or the level left; outline: as §1

| Compound | Activity (Rattus norvegicus [1]) | Activity (Mus musculus [2]) | LD50 at 24 h [3] | Activity (Mus musculus [4]) | Activity (Mus musculus [5]) | Activity (Rattus norvegicus [6]) | TD50 at 8 h [7] | Activity (Rattus norvegicus [8]) |
| --- | --- | --- | --- | --- | --- | --- | --- | --- |
| Clc1ccc(/N=N/C(=N\c2nc(-c3c(-c4ccc(Cl)cc4)[nH]c4ccccc34)cs2)c2c(-c3ccccc3)[nH]c3ccccc23)cc1 | 23.1% | 21.9% | > 800 mg/kg |  |  |  |  |  |
| COc1ccc(/N=N/C(=N\c2nc(-c3c(-c4ccc(Cl)cc4)[nH]c4ccccc34)co2)c2c(-c3ccccc3)[nH]c3ccccc23)cc1 | 17.6% | 15.2% | > 800 mg/kg |  |  |  |  |  |
| Clc1ccc(/N=N/C(=N\c2nc(-c3c(-c4ccc(Cl)cc4)[nH]c4ccccc34)co2)c2c(-c3ccccc3)[nH]c3ccccc23)cc1 | 27.9% | 26.3% | > 800 mg/kg |  |  |  |  |  |
| Cc1[nH]c2ccccc2c1C(=N/c1nc(-c2c(-c3ccc(Cl)cc3)[nH]c3ccccc23)co1)/N=N/c1ccc(Cl)cc1 | 22.1% | 21.2% | > 800 mg/kg |  |  |  |  |  |
| CCc1[nH]c2ccccc2c1/C=N/c1nc(-c2c(-c3ccc(Cl)cc3)[nH]c3ccccc23)cs1 | 25.8% | 23.2% | > 800 mg/kg |  |  |  |  |  |
| Clc1ccc(-c2[nH]c3ccccc3c2-c2coc(/N=C/c3c[nH]c4ccccc34)n2)cc1 | 22.7% | 20.9% | > 800 mg/kg |  |  |  |  |  |
| Cc1[nH]c2ccccc2c1/C=N/c1nc(-c2c(-c3ccc(Cl)cc3)[nH]c3ccccc23)cs1 | 53.3% | 51.4% | > 1000 mg/kg | 35.1% | 64.6% | 68.2% | 200 mg/kg | 36.4% |
| CCc1[nH]c2ccccc2c1/C=N/c1nc(-c2c(-c3ccc(Cl)cc3)[nH]c3ccccc23)co1 | 17.3% | 16.2% | > 800 mg/kg |  |  |  |  |  |
| CCc1[nH]c2ccccc2c1C(=N/c1nc(-c2c(-c3ccc(Cl)cc3)[nH]c3ccccc23)cs1)/N=N/c1ccc(Cl)cc1 | 17.3% | 16.2% | > 800 mg/kg |  |  |  |  |  |
| CCc1[nH]c2ccccc2c1C(=N/c1nc(-c2c(-c3ccc(Cl)cc3)[nH]c3ccccc23)co1)/N=N/c1ccc(Cl)cc1 | 23.5% | 21.5% | > 800 mg/kg |  |  |  |  |  |
| Clc1ccc(-c2[nH]c3ccccc3c2-c2coc(/N=C/c3c(-c4ccccc4)[nH]c4ccccc34)n2)cc1 | 25.3% | 23.7% | > 800 mg/kg |  |  |  |  |  |
| Clc1ccc(/N=N/C(=N\c2nc(-c3c(-c4ccc(Cl)cc4)[nH]c4ccccc34)cs2)c2c[nH]c3ccccc23)cc1 | 9.6% | 8.5% | > 800 mg/kg |  |  |  |  |  |
| COc1ccc(/N=N/C(=N\c2nc(-c3c(-c4ccc(Cl)cc4)[nH]c4ccccc34)cs2)c2c[nH]c3ccccc23)cc1 | 19.2% | 18.8% | > 800 mg/kg |  |  |  |  |  |
| COc1ccc(/N=N/C(=N\c2nc(-c3c(-c4ccc(Cl)cc4)[nH]c4ccccc34)co2)c2c[nH]c3ccccc23)cc1 | 20.6% | 19.2% | > 800 mg/kg |  |  |  |  |  |
| Clc1ccc(/N=N/C(=N\c2nc(-c3c(-c4ccc(Cl)cc4)[nH]c4ccccc34)co2)c2c[nH]c3ccccc23)cc1 | 16.2% | 14.7% | > 800 mg/kg |  |  |  |  |  |
| COc1ccc(/N=N/C(=N\c2nc(-c3c(-c4ccc(Cl)cc4)[nH]c4ccccc34)cs2)c2c(C)[nH]c3ccccc23)cc1 | 15.4% | 13.7% | > 800 mg/kg |  |  |  |  |  |
| COc1ccc(/N=N/C(=N\c2nc(-c3c(-c4ccc(Cl)cc4)[nH]c4ccccc34)co2)c2c(C)[nH]c3ccccc23)cc1 | 19.1% | 17.8% | > 800 mg/kg |  |  |  |  |  |
| COc1ccc(/N=N/C(=N\c2nc(-c3c(-c4ccc(Cl)cc4)[nH]c4ccccc34)cs2)c2c(-c3ccccc3)[nH]c3ccccc23)cc1 | 11.5% | 10.5% | > 800 mg/kg |  |  |  |  |  |
| CCc1[nH]c2ccccc2c1C(=N/c1nc(-c2c(-c3ccc(Cl)cc3)[nH]c3ccccc23)cs1)/N=N/c1ccc(OC)cc1 | 13.5% | 12.3% | > 800 mg/kg |  |  |  |  |  |
| Clc1ccc(-c2[nH]c3ccccc3c2-c2csc(/N=C/c3c[nH]c4ccccc34)n2)cc1 | 31.8% | 30.6% | > 800 mg/kg |  |  |  |  |  |
| Cc1[nH]c2ccccc2c1C(=N/c1nc(-c2c(-c3ccc(Cl)cc3)[nH]c3ccccc23)cs1)/N=N/c1ccc(Cl)cc1 | 21.2% | 19.8% | > 800 mg/kg |  |  |  |  |  |
| Cc1[nH]c2ccccc2c1/C=N/c1nc(-c2c(-c3ccc(Cl)cc3)[nH]c3ccccc23)co1 | 21.3% | 19.9% | > 800 mg/kg |  |  |  |  |  |
| CCCCC1C(=O)N(c2ccccc2)N(c2ccccc2)C1=O [PHENYLBUTAZONE] | 38.8% | 37.2% |  | 13.7% | 62.3% | 65.4% | 66.7 mg/kg | 15.2% |
| CCc1[nH]c2ccccc2c1C(=N/c1nc(-c2c(-c3ccc(Cl)cc3)[nH]c3ccccc23)co1)/N=N/c1ccc(OC)cc1 | 25.2% | 23.9% | > 800 mg/kg |  |  |  |  |  |
| Clc1ccc(-c2[nH]c3ccccc3c2-c2csc(/N=C/c3c(-c4ccccc4)[nH]c4ccccc34)n2)cc1 | 19.7% |  | 800 mg/kg |  |  |  |  |  |
